Assay results from ChEMBL document CHEMBL1124135, “Substituted 2-[(2-benzimidazolylsulfinyl)methyl]anilines as potential inhibitors of H+/K+ ATPase” (J Med Chem, 1988).

Test system: Canis familiaris
Experiment: Inhibitory activity when administered intravenously in histamine-stimulated gastric fistula dog at 3 mg/kg, id
Assay type: functional
Conditions: Canis lupus familiaris, Stomach, in the assay text read “in” for “when administered intravenously in”
Summary of the method: (§1)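 Conscious gastric-fistula dogs fasted 18 h, given 3 mg/kg after a 30-min basal period. Histamine infused at 15 μg/kg per h, with gastric juice collected every 30 min for 4 h. Total acidity found by titration with 0.1 N NaOH to pH 7.0.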

| Compound | inhibition in vivo at 3 mg/kg |
| --- | --- |
| COc1ccc2[nH]c([S+]([O-])Cc3c(N)cc(C)c(OC)c3C)nc2c1 (stereo not given) | 31% |
| CCc1ccc(N)c(C[S+]([O-])c2nc3ccccc3[nH]2)c1 (stereo not given) | 62% |
| Cc1cccc(N)c1C[S+]([O-])c1nc2ccccc2[nH]1 (stereo not given) | 44% |
| Cc1cccc2[nH]c([S+]([O-])Cc3ccccc3N)nc12 (stereo not given) | 60% |
| COc1c(C)cc(N)c(C[S+]([O-])c2nc3ccccc3[nH]2)c1C (stereo not given) | 53% |
| CN(C)c1ccccc1C[S+]([O-])c1nc2ccccc2[nH]1 (stereo not given) | 14% |
| CC(=O)Nc1ccccc1C[S+]([O-])c1nc2ccccc2[nH]1 (stereo not given) | 37% |
| COc1ccc2[nH]c([S+]([O-])Cc3ncc(C)c(OC)c3C)nc2c1 (stereo not given) [OMEPRAZOLE] | 97% |
| Nc1ccc(C(F)(F)F)cc1C[S+]([O-])c1nc2ccccc2[nH]1 (stereo not given) | 16% |
| Cc1ccc(C[S+]([O-])c2nc3ccccc3[nH]2)c(N)c1C (stereo not given) | 79% |
| CCCCc1ccc(N)c(C[S+]([O-])c2nc3ccccc3[nH]2)c1 (stereo not given) | 19% |
| COC(=O)c1cccc(C[S+]([O-])c2nc3ccccc3[nH]2)c1N (stereo not given) | 28% |
| COc1ccc2[nH]c([S+]([O-])Cc3ccccc3N)nc2c1 (stereo not given) | 78% |
| Nc1cc(Cl)ccc1C[S+]([O-])c1nc2ccccc2[nH]1 (stereo not given) | 13% |
| [O-][S+](Cc1ccccn1)c1nc2ccccc2[nH]1 (stereo not given) [TIMOPRAZOLE] | 68% |
| Nc1ccccc1C[S+]([O-])c1nc2ccccc2[nH]1 (stereo not given) | 53% |
| COc1cccc(C[S+]([O-])c2nc3ccccc3[nH]2)c1N (stereo not given) | 68% |
| CCc1cccc(C[S+]([O-])c2nc3ccccc3[nH]2)c1N (stereo not given) | 21% |
| CNc1ccccc1C[S+]([O-])c1nc2ccccc2[nH]1 (stereo not given) | 21% |
| Cc1ccc(N)c(C[S+]([O-])c2nc3ccccc3[nH]2)c1 (stereo not given) | 67% |
| Cc1cccc(C[S+]([O-])c2nc3ccccc3[nH]2)c1N (stereo not given) | 44% |
| COc1ccc2[nH]c([S+]([O-])Cc3cc(C)ccc3N)nc2c1 (stereo not given) | 80% |
| CCOC(=O)c1ccc(N)c(C[S+]([O-])c2nc3ccccc3[nH]2)c1 (stereo not given) | 7% |
| COc1ccc2[nH]c([S+]([O-])Cc3cccc(C)c3N)nc2c1 (stereo not given) | 72% |
| Nc1ccccc1C[S+]([O-])c1nc2cc(C(F)(F)F)ccc2[nH]1 (stereo not given) | 37% |
| Nc1ccc(Cl)cc1C[S+]([O-])c1nc2ccccc2[nH]1 (stereo not given) | 24% |
| Cc1cc2nc([S+]([O-])Cc3ccccc3N)[nH]c2cc1C (stereo not given) | 44% |

Test system: Canis familiaris
Experiment: Inhibitory activity when administered […] in histamine-stimulated gastric fistula dog at 3 mg/kg, id; Lethal at 10 mg/kg, id
Assay type: functional, organism-based
Conditions: Canis lupus familiaris, Stomach
Summary of the method: as §1

| Compound | inhibition |
| --- | --- |
| Cc1cc(C)c(N)c(C[S+]([O-])c2nc3ccccc3[nH]2)c1 (stereo not given) | Lethal at 10mg/kg,id |

Molecular target: Potassium-transporting ATPase (Canis familiaris)
Experiment: In vitro inhibitory activity against H+/K+ ATPase prepared from canine fundic mucosa
Conditions: not given

| Compound | IC50 |
| --- | --- |
| COc1ccc2[nH]c([S+]([O-])Cc3c(N)cc(C)c(OC)c3C)nc2c1 (stereo not given) | 2.1 µM |
| CCc1ccc(N)c(C[S+]([O-])c2nc3ccccc3[nH]2)c1 (stereo not given) | 2 µM |
| Cc1cccc(N)c1C[S+]([O-])c1nc2ccccc2[nH]1 (stereo not given) | 0.7 µM |
| Cc1cccc2[nH]c([S+]([O-])Cc3ccccc3N)nc12 (stereo not given) | 7.4 µM |
| COc1c(C)cc(N)c(C[S+]([O-])c2nc3ccccc3[nH]2)c1C (stereo not given) | 0.2 µM |
| CN(C)c1ccccc1C[S+]([O-])c1nc2ccccc2[nH]1 (stereo not given) | 0.7 µM |
| CC(=O)Nc1ccccc1C[S+]([O-])c1nc2ccccc2[nH]1 (stereo not given) | > 100 µM |
| COc1cc2nc([S+]([O-])Cc3ccccc3N)[nH]c2cc1OC (stereo not given) | 120 µM |
| Nc1ccccc1C[S+]([O-])c1nc2cc(Cl)ccc2[nH]1 (stereo not given) | 12 µM |
| COc1ccc2[nH]c([S+]([O-])Cc3ccccc3N)nc2c1 (stereo not given) | 11 µM |
| Cc1ccc2[nH]c([S+]([O-])Cc3ccccc3N)nc2c1 (stereo not given) | 7.9 µM |
| COc1cccc(C[S+]([O-])c2nc3ccccc3[nH]2)c1N (stereo not given) | 9.3 µM |
| CNc1ccccc1C[S+]([O-])c1nc2ccccc2[nH]1 (stereo not given) | 0.6 µM |
| Cc1cc(Cl)cc(C[S+]([O-])c2nc3ccccc3[nH]2)c1N (stereo not given) | 60 µM |
| CCOC(=O)c1ccc(N)c(C[S+]([O-])c2nc3ccccc3[nH]2)c1 (stereo not given) | > 100 µM |
| Nc1ccc(Cl)cc1C[S+]([O-])c1nc2ccccc2[nH]1 (stereo not given) | > 100 µM |
| COc1cc(Cl)c(C)c(C[S+]([O-])c2nc3ccccc3[nH]2)c1N (stereo not given) | 2.7 µM |
| Cc1cc2nc([S+]([O-])Cc3ccccc3N)[nH]c2cc1C (stereo not given) | 13.5 µM |
| Cc1ccc(C)c(C[S+]([O-])c2nc3ccccc3[nH]2)c1N (stereo not given) | 0.8 µM |

Second part, the molecule after the results:

| IC50 | Compound |
| --- | --- |
| 24 µM | CCOc1ccc2[nH]c([S+]([O-])Cc3ccccc3N)nc2c1 (stereo not given) |
| 0.7 µM | Cc1ccc2nc([S+]([O-])Cc3ccc(C)c(C)c3N)[nH]c2c1 (stereo not given) |
| 5.3 µM | CCOc1ccc2[nH]c([S+]([O-])Cc3cc(C)ccc3N)nc2c1 (stereo not given) |
| 1.6 µM | COc1ccc(N)c(C[S+]([O-])c2nc3ccccc3[nH]2)c1 (stereo not given) |
| 0.8 µM | Cc1cc(C)c(N)c(C[S+]([O-])c2nc3ccccc3[nH]2)c1 (stereo not given) |
| > 100 µM | Nc1ccc(C(F)(F)F)cc1C[S+]([O-])c1nc2ccccc2[nH]1 (stereo not given) |
| 0.6 µM | Cc1ccc(C[S+]([O-])c2nc3ccccc3[nH]2)c(N)c1C (stereo not given) |
| 2.6 µM | CCCCc1ccc(N)c(C[S+]([O-])c2nc3ccccc3[nH]2)c1 (stereo not given) |
| > 100 µM | COC(=O)c1cccc(C[S+]([O-])c2nc3ccccc3[nH]2)c1N (stereo not given) |
| 24 µM | Nc1cc(Cl)ccc1C[S+]([O-])c1nc2ccccc2[nH]1 (stereo not given) |
| 25 µM | Nc1ccc(F)cc1C[S+]([O-])c1nc2ccccc2[nH]1 (stereo not given) |
| 8.5 µM | COc1cccc(C[S+]([O-])c2nc3cc(C(F)(F)F)ccc3[nH]2)c1N (stereo not given) |
| 4.3 µM | Nc1ccccc1C[S+]([O-])c1nc2ccccc2[nH]1 (stereo not given) |
| 3.9 µM | CCc1cccc(C[S+]([O-])c2nc3ccccc3[nH]2)c1N (stereo not given) |
| > 100 µM | CCOC(=O)c1ccc(N)c(C[S+]([O-])c2nc3ccc(OC)cc3[nH]2)c1 (stereo not given) |
| 2.1 µM | Cc1ccc(N)c(C[S+]([O-])c2nc3ccccc3[nH]2)c1 (stereo not given) |
| 3.2 µM | Cc1cccc(C[S+]([O-])c2nc3ccccc3[nH]2)c1N (stereo not given) |
| 4.2 µM | COc1ccc2[nH]c([S+]([O-])Cc3cc(C)ccc3N)nc2c1 (stereo not given) |
| 1.5 µM | Cc1ccc(C)c(C[S+]([O-])c2nc3cc(C(F)(F)F)ccc3[nH]2)c1N (stereo not given) |
| 5.4 µM | COc1ccc2[nH]c([S+]([O-])Cc3cccc(C)c3N)nc2c1 (stereo not given) |
| 4.4 µM | Nc1ccccc1C[S+]([O-])c1nc2cc(C(F)(F)F)ccc2[nH]1 (stereo not given) |
| 6.4 µM | Cc1c(Cl)ccc(C[S+]([O-])c2nc3ccccc3[nH]2)c1N (stereo not given) |
| 10 µM | Cc1cc(N)c(C[S+]([O-])c2nc3ccccc3[nH]2)c(C)c1C (stereo not given) |
